From ChEMBL document CHEMBL1150326 (Bioorg Med Chem, 2008)
Active and inactive are the calls of the source. No cut-off for these calls is given here.

Legend:
[1] = test system: MX1; assay: Antitumor activity in human MX1 cells xenografted mouse assessed as complete tumor remission at 30 mg/kg, iv administered in Q2D x 5 schedule; assay type: functional, organism-based; parameters: dose 30 mg/kg
[2] = test system: MX1; assay: Cytotoxicity against human MX1 cells after 72 hrs by SRB assay; assay type: functional, cell-based; conditions: MX1, 72 h
Outline: (§1)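 Solid tumour cells (breast MX-1, colon HCT116) exposed for 72 h. Growth measured by SRB assay. IC50 obtained by median-effect plot from six or seven concentrations, in duplicate or triplicate.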

[3] = Chemical stability assessed as half life at 1 mg in DMSO/Tween 80/normal saline solution; assay type: physicochemical
Outline: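 1 mg of compound held in i.v. vehicle (DMSO/Tween 80/normal saline, 0.5:0.4:1.6 v/v/v). Degradation followed by silica TLC (CHCl3/MeOH 10:1) and confirmed by reversed-phase HPLC.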

[4] = test system: Mus musculus; assay: Toxicity against human MX1 cells xenografted mouse assessed as body weight loss at 30 mg/kg, iv administered in Q2D x 5 schedule; assay type: organism-based; parameters: dose 30 mg/kg, route intravenous; conditions: in vivo
Outline: (§2)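 Nude nu/nu male mice (8 weeks or older, 22 g or more) carrying xenografts, given i.v. tail-vein injections in DMSO/Tween 80/saline vehicle, n = 3. Host toxicity taken as body weight change from the initial pretreatment weight, tracked through and after dosing.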

[5] = test system: CCRF-CEM; assay: Selectivity ratio of IC50 for taxol-resistant human CCRF-CEM cells to IC50 for human CCRF-CEM cells; assay type: functional
Outline: (§3)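 Fold resistance: IC50 in the taxol- or vinblastine-resistant CCRF-CEM subline divided by the IC50 in parent CCRF-CEM.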

[6] = test system: CCRF-CEM; assay: Cytotoxicity against taxol-resistant human CCRF-CEM cells after 72 hrs by XTT assay; assay type: functional, cell-based
Outline: (§4)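 Leukaemic CCRF-CEM cells and their taxol- and vinblastine-resistant sublines exposed for 72 h. XTT assay read at 450 and 630 nm after 6 h with phenazine methosulfate-XTT at 37 °C. IC50 obtained by the median-effect principle from six or seven concentrations, in duplicate or triplicate.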

[7] = test system: CCRF-CEM; assay: Selectivity ratio of IC50 for vinblastine-resistant human CCRF-CEM cells to IC50 for human CCRF-CEM cells; assay type: functional; outline: as §3
[8] = test system: CCRF-CEM; assay: Cytotoxicity against vinblastine-resistant human CCRF-CEM cells after 72 hrs by XTT assay; assay type: functional, cell-based; outline: as §4
[9] = test system: CCRF-CEM; assay: Cytotoxicity against human CCRF-CEM cells after 72 hrs by XTT assay; assay type: functional, cell-based; outline: as §4
[10] = test system: HCT-116; assay: Cytotoxicity against human HCT116 cells after 72 hrs by SRB assay; assay type: functional, cell-based; conditions: HCT-116, 72 h; outline: as §1
[11] = test system: Mus musculus; assay: Toxicity against human MX1 cells xenografted mouse assessed as body weight loss at 75 mg/kg, iv administered in Q2D x 8 schedule; assay type: organism-based; parameters: dose 75 mg/kg, route intravenous; conditions: in vivo
[12] = test system: MX1; assay: Antitumor activity in human MX1 cells xenografted mouse assessed as complete tumor remission at 75 mg/kg, iv administered in Q2D x 8 schedule; assay type: functional, organism-based; parameters: dose 75 mg/kg
[13] = Stability in mouse assessed as half life; assay type: ADME, organism-based; conditions: in vivo
[14] = test system: MX1; assay: Antitumor activity in human MX1 cells xenografted mouse assessed as complete tumor suppression at 50 mg/kg, iv administered in Q2D x 8 schedule; assay type: functional, organism-based; parameters: dose 50 mg/kg
[15] = test system: MX1; assay: Antitumor activity in human MX1 cells xenografted mouse assessed as complete tumor remission at 50 mg/kg, iv administered in Q2D x 8 schedule; assay type: functional, organism-based; parameters: dose 50 mg/kg
[16] = test system: Mus musculus; assay: Toxicity against human MX1 cells xenografted mouse assessed as body weight loss at 50 mg/kg, iv administered in Q2D x 8 schedule; assay type: organism-based; parameters: dose 50 mg/kg, route intravenous; conditions: in vivo; outline: as §2
[17] = test system: Mus musculus; assay: Toxicity against human U87 MG cells xenografted mouse assessed as body weight loss at 100 mg/kg, iv administered in Q2D x 5 schedule; assay type: organism-based, U-87MG ATCC; parameters: dose 100 mg/kg, route intravenous; conditions: in vivo; outline: as §2
[18] = test system: U-87 MG; assay: Antitumor activity in human U87 MG cells xenografted mouse at 100 mg/kg, iv administered in Q2D x 5 schedule; assay type: functional, organism-based; parameters: dose 100 mg/kg; conditions: U-87MG ATCC
[19] = test system: Mus musculus; assay: Toxicity against human MX1 cells xenografted mouse assessed as body weight loss at 100 mg/kg, iv administered in Q2D x 5 schedule; assay type: organism-based; parameters: dose 100 mg/kg, route intravenous; conditions: in vivo; outline: as §2
[20] = test system: MX1; assay: Antitumor activity in human MX1 cells xenografted mouse assessed as complete tumor remission at 100 mg/kg, iv administered in Q2D x 5 schedule; assay type: functional, organism-based; parameters: dose 100 mg/kg
[21] = test system: NCI-H1299; assay: Induction of DNA interstrand cross linking in 20 Gy irradiated human H1299 cells at 10 uM after 1 hr by comet assay; assay type: functional
Outline: (§5)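 H1299 cells (2 × 10^5) plated and grown for 32 h at 37 °C in 5% CO2, then drug-treated for 1 h. Cells given 20 Gy irradiation and embedded in 1.2% low-melting agarose for a modified comet assay under subdued light. Tail moment scored in 100 cells. Cross-linking % = [1 − (TMdi−TMcu)/(TMci−TMcu)] × 100. Three experiments, mean ± SD.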

[22] = Cytotoxicity against human H1299 cells; assay type: functional, cell-based; conditions: NCI-H1299
[23] = Stability in rat plasma assessed as half life at 5 ug/mL by HPLC; assay type: ADME, cell-free
Outline: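 Rat plasma (100 µL, 5 µg/mL compound) deproteinised with acetonitrile (1:2), centrifuged at 10,000 g for 10 min and filtered. Analysed by HPLC on methanol:10 mM NaH2PO4 (60:40, pH 3.0) at 0.8 mL/min, UV 266 nm, quantified by peak area. Detection limit 20 ng/mL; n = 4.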

[24] = test system: NCI-H1299; assay: Induction of DNA interstrand cross linking in 20 Gy irradiated human H1299 cells at 200 uM after 1 hr by comet assay; assay type: functional; outline: as §5

Compound: Cc1cccc2c(Nc3cc(CO)cc(NC(=O)Nc4ccc(N(CCCl)CCCl)cc4)c3)c3ccccc3nc12
- Activity [1]: Active
- IC50 [2]: 125 nM
- half-life [3]: 59 days
- Activity [4]: 10%
- Ratio IC50 [5]: 12.7
- IC50 [6]: 394 nM
- Ratio IC50 [7]: 57.5
- IC50 [8]: 1790 nM
- IC50 [9]: 31.1 nM
- IC50 [10]: 263 nM

Compound: Cc1cc(NC(=O)Nc2ccc(N(CCCl)CCCl)cc2)cc(Nc2c3ccccc3nc3ccccc23)c1
- IC50 [2]: 529 nM
- Activity [11]: 10%
- Ratio IC50 [5]: 2.72
- IC50 [6]: 384 nM
- Ratio IC50 [7]: 4.2
- IC50 [8]: 593 nM
- IC50 [9]: 141 nM
- IC50 [10]: 816 nM
- Activity [12]: Active

Compound: COc1cc(NC(=O)Nc2ccc(N(CCCl)CCCl)cc2)cc(Nc2c3ccccc3nc3ccccc23)c1
- IC50 [2]: 1110 nM
- Ratio IC50 [5]: 1.34
- IC50 [6]: 50.4 nM
- Ratio IC50 [7]: 1.46
- IC50 [8]: 54.8 nM
- IC50 [9]: 37.5 nM
- IC50 [10]: 496 nM

Compound: OCc1cc(Nc2c3ccccc3nc3ccccc23)cc(OCCN(CCCl)CCCl)c1
- Ratio IC50 [5]: 0.96
- IC50 [6]: 3.2 nM
- Ratio IC50 [7]: 3.84
- IC50 [8]: 12.8 nM
- IC50 [9]: 3.33 nM
- IC50 [10]: 6.5 nM
- half-life [13]: < 0.0174 days

Compound: O=C(Nc1ccc(N(CCCl)CCCl)cc1)Nc1cc(CO)cc(Nc2c3ccccc3nc3ccccc23)c1
- Activity [14]: Active
- Activity [15]: inactive
- IC50 [2]: 369 nM
- half-life [3]: 55 days
- Ratio IC50 [5]: 304
- IC50 [6]: 17200 nM
- Activity [16]: 10%
- IC50 [10]: 216 nM

Compound: COc1ccc(Nc2c3ccccc3nc3ccccc23)cc1NC(=O)Nc1ccc(N(CCCl)CCCl)cc1
- IC50 [2]: 1200 nM
- Ratio IC50 [5]: 4.39
- IC50 [6]: 33.8 nM
- Ratio IC50 [7]: 7.13
- IC50 [8]: 54.9 nM
- IC50 [9]: 7.7 nM
- IC50 [10]: 256 nM

Compound: Cc1ccc(Nc2c3ccccc3nc3c(C)cccc23)cc1NC(=O)Nc1ccc(N(CCCl)CCCl)cc1
- Activity [17]: 15%
- Activity [18]: Active
- Activity [19]: 10%
- IC50 [2]: 240 nM
- Activity [20]: Active
- Activity [21]: 39.2%
- half-life [3]: 55 days
- Ratio IC50 [5]: 1.18
- IC50 [6]: 91.8 nM
- Ratio IC50 [7]: 1.64
- IC50 [22]: 510 nM
- IC50 [8]: 128 nM
- IC50 [9]: 77.8 nM
- half-life at 5 ug/mL [23]: 2.26 days
- IC50 [10]: 437 nM

Compound: O=C(Nc1ccc(N(CCCl)CCCl)cc1)Nc1c2ccccc2nc2ccccc12
- IC50 [2]: 810 nM
- Ratio IC50 [5]: 1.68
- IC50 [6]: 385 nM
- Ratio IC50 [7]: 1.65
- IC50 [8]: 378 nM
- IC50 [9]: 229 nM
- IC50 [10]: 900 nM

Compound: N[C@@H](Cc1ccc(N(CCCl)CCCl)cc1)C(=O)O [MELPHALAN]
- Activity [24]: 47.3%

Compound: Cc1ccc(Nc2c3ccccc3nc3ccccc23)cc1NC(=O)Nc1ccc(N(CCCl)CCCl)cc1
- IC50 [2]: 584 nM
- Ratio IC50 [5]: 2.08
- IC50 [6]: 34.7 nM
- Ratio IC50 [7]: 2
- IC50 [8]: 33.4 nM
- IC50 [9]: 16.7 nM
- IC50 [10]: 264 nM

Compound: COc1cc(NC(=O)Nc2ccc(N(CCCl)CCCl)cc2)cc(Nc2c3ccccc3nc3c(C(=O)NCCN(C)C)cccc23)c1
- IC50 [2]: 638 nM
- Ratio IC50 [5]: 2.29
- IC50 [6]: 30.2 nM
- Ratio IC50 [7]: 72
- IC50 [8]: 951 nM
- IC50 [9]: 13.2 nM
- IC50 [10]: 110 nM

Compound: COc1ccc(NC(=O)Nc2ccc(N(CCCl)CCCl)cc2)cc1Nc1c2ccccc2nc2ccccc12
- IC50 [2]: 591 nM
- Ratio IC50 [5]: 1.33
- IC50 [6]: 58.8 nM
- Ratio IC50 [7]: 1.24
- IC50 [8]: 54.8 nM
- IC50 [9]: 44.2 nM
- IC50 [10]: 188 nM

Compound: COc1ccc(NC(=O)Nc2ccc(N(CCCl)CCCl)cc2)cc1Nc1c2ccccc2nc2c(C)cccc12
- IC50 [2]: 1810 nM
- Ratio IC50 [5]: 1.93
- IC50 [6]: 57.4 nM
- Ratio IC50 [7]: 1.3
- IC50 [8]: 30.6 nM
- IC50 [9]: 29.7 nM
- IC50 [10]: 571 nM

Compound: CC[C@]1(O)C[C@@H]2CN(CCc3c([nH]c4ccccc34)[C@@](C(=O)OC)(c3cc4c(cc3OC)N(C)[C@H]3[C@@](O)(C(=O)OC)[C@H](OC(C)=O)[C@]5(CC)C=CCN6CC[C@]43[C@@H]65)C2)C1 [VINBLASTINE]
- IC50 [2]: 2.9 nM
- IC50 [10]: 1.8 nM

Compound: Cc1ccc(NC(=O)Nc2ccc(N(CCCl)CCCl)cc2)cc1Nc1c2cccc(C)c2nc2c(C(=O)NCCN(C)C)cccc12
- IC50 [2]: 60.1 nM
- Ratio IC50 [5]: 14.7
- IC50 [6]: 176 nM
- Ratio IC50 [7]: 25.4
- IC50 [8]: 303 nM
- IC50 [9]: 11.9 nM
- IC50 [10]: 60 nM

Compound: CC(=O)O[C@H]1C(=O)[C@@]2(C)[C@H]([C@H](OC(=O)c3ccccc3)[C@]3(O)C[C@H](OC(=O)[C@H](O)[C@@H](NC(=O)c4ccccc4)c4ccccc4)C(C)=C1C3(C)C)[C@]1(OC(C)=O)CO[C@@H]1C[C@@H]2O [PACLITAXEL]
- IC50 [2]: 35 nM
- Ratio IC50 [5]: 330
- Ratio IC50 [7]: 980
- IC50 [8]: 1270 nM
- IC50 [9]: 1.3 nM
- IC50 [10]: 1.3 nM

Compound: COc1cc(NC(=O)Nc2ccc(N(CCCl)CCCl)cc2)cc(Nc2c3ccccc3nc3c(C)cccc23)c1
- IC50 [2]: 868 nM
- Ratio IC50 [5]: 1.68
- IC50 [6]: 49.8 nM
- Ratio IC50 [7]: 1.46
- IC50 [8]: 43.3 nM
- IC50 [9]: 29.6 nM
- IC50 [10]: 242 nM

Compound: COc1ccc(Nc2c3ccccc3nc3c(C)cccc23)cc1NC(=O)Nc1ccc(N(CCCl)CCCl)cc1
- IC50 [2]: 367 nM
- Ratio IC50 [5]: 1.25
- IC50 [6]: 11.5 nM
- Ratio IC50 [7]: 2.76
- IC50 [8]: 24.6 nM
- IC50 [9]: 9.2 nM
- IC50 [10]: 74.9 nM

Compound: Cc1ccc(NC(=O)Nc2ccc(N(CCCl)CCCl)cc2)cc1Nc1c2ccccc2nc2c(C)cccc12
- IC50 [2]: 589 nM
- Ratio IC50 [5]: 2.02
- IC50 [6]: 23 nM
- Ratio IC50 [7]: 2.15
- IC50 [8]: 24.5 nM
- IC50 [9]: 11.4 nM
- IC50 [10]: 158 nM
